Activity calls are given as the source filed them.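 How the source made its calls, unless noted: active means viability at or below 10% of carrier control in both of two separate runs; inconclusive means viability at or below 10% in only one of the two runs; inactive means the rest.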 Peptide text beside a SMILES is read from it. * marks the point of attachment. Boc = CC(C)(C)OC(=O)*

The nature of assay [1]: reduced viability of SK-BR-3 breast cancer cells – cell-based, 24 h, human, pilot screen (AID 572).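 Further: compound exposure lasted between 18 and 24 h rather than exactly 24 h; 100% = carrier-treated control wells.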 Particulars: SK-BR-3 viability, CellTiter-Glo luminescence, at 10 µM, stronger effect = lower value.
Assay [2] is described as follows: HUVEC growth inhibition – cell-based, human, primary screen (AID 575;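 active means viability at or below 30% in both replicate assays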;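 further: 100% = median of untreated cell wells with 0.1% DMSO on each plate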). Particulars: HUVEC proliferation, CellTiter-Glo luminescence, 72 h; at 10 µM; stronger effect = lower value. The essentials:
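material = primary HUVEC, no more than 12 passages | input = 1250 cells per well | controls = vehicle and MePR control wells | measured by = CTG luminescence | times = 72 h compound incubation | format = collagen-coated 384-well format | read-out = % viability vs DMSO wells | doses = single 10 µM dose, 0.1% DMSO, from 5x medium stock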
A general note: ATP-based viability assays read luminescence as a measure of living cells.

Assay [3] in a line: H69AR cell proliferation blockers – human, duplicate replicates, primary screen (AID 580;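 active means viability at or under a set limit in both replicates, limit being median viability minus 3 SD, cut at about 48% in these data, passing the limit was not always enough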;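 further: 100% = mean luminescence of untreated wells and 0% = no signal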). Particulars: H69AR lung tumor cells viability, ATP luminescence, 72 h; at 10 µM; stronger effect = lower value.
Assay [4] is described as follows: MRP1 drug-resistance reversers in H69AR cells – cell-based, doxorubicin co-treatment, pilot screen (AID 601;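 active means viability loss from added drug above about 55%, and viability with drug at most 40%, in both replicates, limit read from the data, passing the limit was not always enough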). The following applies: CellTiter-Glo, 72 h, at 10 µM; for differential viability (reversal): stronger effect = higher value.
Assay [5] can be described thus: yeast transport mutant growth inhibition pilot in 384-well plates, post-Golgi transport modulator project (AID 636; in the data active means inhibition above about 31%). The following applies: absorbance 615 nm, about 18 h, stronger effect = higher value.
Assay [6] is described as follows: growth suppression of yeast trafficking mutant, preliminary HTS, modulators of trafficking downstream of Golgi apparatus project, 1536-format plate, OD 615 nm (AID 637; in the data active means inhibition above about 30%). The following applies: yeast transport mutant growth, absorbance 615 nm, 18 h; stronger effect = higher value.
Setting [7] is: H69AR cells + 2 uM doxorubicin, measured here: viability with 2 uM doxorubicin, stronger effect = lower value.
The mark [8] stands for this setting: H69AR cells, compound alone cytotoxicity.

A word on the viability: it is a read-out of living cells in per cent, often relative to untreated cells. By inhibition is commonly meant the drop in the measured response relative to a control, in per cent. Consider `CC(=O)Nc1nc2c(c3c1c(=O)oc1ccccc13)CC(C)CC2` (stereo not given), for which the viability in assay [1] is 123% (inactive); in assay [2], 85.1% (inactive); in assay [3], 92.1% (inactive); in assay [4] (setting [7]) it was 87.1%; in assay [4] (setting [8]) it was 92.1%. Besides, in assay [4] (H69AR cells + 2 uM doxorubicin), the differential viability (reversal) is 4.96% (inactive). For the same compound, the values for the inhibition in assay [5] and in assay [6] were -1.04% (inactive) and -2.79% (inactive), respectively.
On to `O=C(CSc1nnc(-c2ccco2)n1CC1CCCO1)N1CCCCC1` (stereo not given), for which the viability is 94% (inactive) in assay [1]; 106% (inactive) in assay [2]; 97.6% (inactive) in assay [3]; 92.7% in assay [4] (setting [7]); 97.6% in assay [4] (setting [8]). In addition, the differential viability (reversal) in assay [4] (H69AR cells + 2 uM doxorubicin) is 4.84% (inactive). In addition, the inhibition was -3.6% (inactive) in assay [5] and 0.36% (inactive) in assay [6].
Turning to `Cc1c(C)n(C(=O)CN2CCN(c3ccccn3)CC2)c2ccccc12`, the viability in assay [1] was 102% (inactive); in assay [2], 81.2% (inactive); in assay [3] it was 81.7% (inactive); in assay [4] (setting [7]), 82.5%; in assay [4] (setting [8]) it was 81.7%. In addition, the differential viability (reversal) in assay [4] (H69AR cells + 2 uM doxorubicin) was -0.845% (inactive). Further, the inhibition was -5.2% (inactive) in assay [5] and -2.73% (inactive) in assay [6].
As to `CCCCC(=O)Nc1ccc(NC(=O)C2CC2)nc1`, the viability is 91% (inactive) in assay [1]; 108% (inactive) in assay [2]; 101% (inactive) in assay [3]; 106% in assay [4] (setting [7]); 101% in assay [4] (setting [8]). The differential viability (reversal) in assay [4] (H69AR cells + 2 uM doxorubicin) is -4.46% (inactive). Further, the inhibition is -1.51% (inactive) in assay [5] and -1.13% (inactive) in assay [6].
In the case of `Cc1nc2ccc(C(=O)O)cc2c2c1CC(C)S2` (stereo not given), the viability in assay [1] is 93% (inactive); in assay [2] it was 96.8% (inactive); in assay [3], 90.8% (inactive); in assay [4] (setting [7]), 93.1%; in assay [4] (setting [8]), 90.8%. In addition, the differential viability (reversal) in assay [4] (H69AR cells + 2 uM doxorubicin) is -2.25% (inactive). Also, the results for the inhibition in assay [5] and in assay [6] were -4.93% (inactive) and 0.55% (inactive), respectively.
Turning to `Cc1onc(-c2ccccc2)c1C(=O)Nc1sc2c(c1C(N)=O)CCC2`, the viability in assay [1] is 88.5% (inactive); in assay [2], 53.5% (inactive); in assay [3] it was 62.1% (inactive); in assay [4] (setting [7]) it was 82.8%; in assay [4] (setting [8]), 62.1%. Further, in assay [4] (H69AR cells + 2 uM doxorubicin), the differential viability (reversal) is -20.8% (inactive). Moreover, the figures for the inhibition in assay [5] and in assay [6] were -1.71% (inactive) and -1% (inactive), respectively.
With `COc1ccc2cnn(-c3ccccc3C)c(=O)c2c1OC`, the viability is 88% (inactive) in assay [1]; 85.5% (inactive) in assay [2]; 106% (inactive) in assay [3]; 108% in assay [4] (setting [7]); 106% in assay [4] (setting [8]). The differential viability (reversal) in assay [4] (H69AR cells + 2 uM doxorubicin) is -1.29% (inactive). Further, the inhibition in assay [5] is -3.24% (inactive); in assay [6] it was 0.55% (inactive).
For `CC(C)(C)C1=Nn2c(nnc2-c2n[nH]c3c2CCC3)SC1`, the viability in assay [1] is 87% (inactive); in assay [2], 97.3% (inactive); in assay [3], 85.9% (inactive); in assay [4] (setting [7]), 90.6%; in assay [4] (setting [8]), 85.9%. Besides, the differential viability (reversal) in assay [4] (H69AR cells + 2 uM doxorubicin) was -4.71% (inactive). For the same compound, the inhibition in assay [5] is -7.26% (inactive); in assay [6], 4.68% (inactive).
As for `Cc1cc(C(F)(F)F)nc(NCc2cccnc2)n1`, the viability in assay [1] was 97% (inactive); in assay [2], 96.4% (inactive); in assay [3], 92.5% (inactive); in assay [4] (setting [7]), 82.9%; in assay [4] (setting [8]), 92.5%. In addition, the differential viability (reversal) in assay [4] (H69AR cells + 2 uM doxorubicin) was 9.55% (inactive). Further, the inhibition was -1.04% (inactive) in assay [5] and -1.97% (inactive) in assay [6].
As to `Cc1ccn2cc(CCNC(=O)CC(C)(C)C)nc2c1`, the viability in assay [1] was 89% (inactive); in assay [2] it was 113% (inactive); in assay [3], 97.9% (inactive); in assay [4] (setting [7]), 88.6%; in assay [4] (setting [8]), 97.9%. Further, the differential viability (reversal) in assay [4] (H69AR cells + 2 uM doxorubicin) is 9.27% (inactive). Besides, the figures for the inhibition in assay [5] and in assay [6] were -4.19% (inactive) and -2.36% (inactive), respectively.
Consider `Cc1ccc(S(=O)(=O)N2CCN(S(=O)(=O)N(C)C)CC2)cc1`, for which the viability in assay [1] is 123% (inactive); in assay [2], 107% (inactive); in assay [3], 103% (inactive); in assay [4] (setting [7]), 94.7%; in assay [4] (setting [8]), 103%. Further, in assay [4] (H69AR cells + 2 uM doxorubicin), the differential viability (reversal) was 8.38% (inactive). Besides, the inhibition is -3.15% (inactive) in assay [5] and -4.68% (inactive) in assay [6].
As to `CCOC(=O)c1cnc(SC2CC(=O)N(c3ccc(OC)c(OC)c3)C2=O)nc1N` (stereo not given), the viability in assay [1] was 121% (inactive); in assay [2], 101% (inactive); in assay [3] it was 111% (inactive); in assay [4] (setting [7]), 96.8%; in assay [4] (setting [8]) it was 111%. Moreover, in assay [4] (H69AR cells + 2 uM doxorubicin), the differential viability (reversal) was 14% (inactive). Further, the inhibition in assay [5] is -0.55% (inactive); in assay [6], 1.13% (inactive).
Turning to `COCCCNCC(=O)Nc1ccc(OC(F)(F)F)cc1`, the viability in assay [1] was 102% (inactive); in assay [2], 113% (inactive); in assay [3] it was 98.5% (inactive); in assay [4] (setting [7]) it was 85.5%; in assay [4] (setting [8]), 98.5%. Further, the differential viability (reversal) in assay [4] (H69AR cells + 2 uM doxorubicin) was 13% (inactive). In addition, the inhibition is -9.2% (inactive) in assay [5] and -5.82% (inactive) in assay [6].
Turning to `CSCCC(NC(=O)OC(C)(C)C)C(=O)NC(CC(C)C)C(N)=O` (stereo not drawn) (Boc-Met-Leu-NH2; configuration not given here), the viability in assay [1] is 91% (inactive); in assay [2], 97.7% (inactive); in assay [3], 92% (inactive); in assay [4] (setting [7]) it was 90.4%; in assay [4] (setting [8]) it was 92%. Besides, the differential viability (reversal) in assay [4] (H69AR cells + 2 uM doxorubicin) was 1.58% (inactive). Also, the figures for the inhibition in assay [5] and in assay [6] were 0.39% (inactive) and 0.16% (inactive), respectively.
For `CSc1nnc(-c2ccccc2)n1C`, the viability in assay [1] is 121% (inactive); in assay [2], 102% (inactive); in assay [3], 102% (inactive); in assay [4] (setting [7]), 95.5%; in assay [4] (setting [8]), 102%. Moreover, the differential viability (reversal) in assay [4] (H69AR cells + 2 uM doxorubicin) was 6.17% (inactive). Moreover, the inhibition is -8.36% (inactive) in assay [5] and -0.55% (inactive) in assay [6].

The values are drawn from PubChem BioAssay.
